Our source for the MIC and Activity values is ChEMBL document CHEMBL1933037, “Fatty acyl-gramicidin S derivatives with both high antibiotic activity and low hemolytic activity” (Bioorg Med Chem Lett, 2012).

SMILES strings stand for the structures. Values after ≈ are worked out from the molar mass of the structure shown. Peptide text beside a SMILES is read from it.

The test system of data set [1] is Staphylococcus epidermidis. Put plainly: Antibacterial activity against Staphylococcus epidermidis NBRC 12933 after overnight incubation by microplate dilution method. It counts as functional. In short, it runs like this: (§1)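 MIC read by microplate broth dilution with an inoculum of 10^6 organisms per ml of medium. Each peptide was tested 7–10 times.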
Another data set has as its system Bacillus subtilis. Put plainly: Antibacterial activity against Bacillus subtilis NBRC 3513 after overnight incubation by microplate dilution method. It is filed as functional. In short, it runs like this:
as §1

The next data set deals with Priestia megaterium. Put plainly: Antibacterial activity against Bacillus megaterium ATCC 19213 after overnight incubation by microplate dilution method. It is filed as functional. In outline:
as §1

For the next data set, the system named is Staphylococcus aureus. The data set can be described thus: Antibacterial activity against Staphylococcus aureus NBRC 12732 after overnight incubation by microplate dilution method. It is filed as functional. In short, it runs like this:
as §1

The test system of another data set is Pseudomonas aeruginosa. Put plainly: Antibacterial activity against Pseudomonas aeruginosa NBRC 3080 after overnight incubation by microplate dilution method. It counts as functional. In short, it runs like this:
as §1

The subject of the next data set is Escherichia coli. The data set can be described thus: Antibacterial activity against Escherichia coli NBRC 12734 after overnight incubation by microplate dilution method. It is filed as functional. In outline:
as §1

A short description of data set [2]: Hemolytic activity against sheep RBC at 20 to 100 uM after 30 mins by spectrophotometry. The following applies: erythrocyte, 0.5 h. It is filed as ADME, cell-based, Ovis aries. In outline:
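Sheep erythrocytes were exposed to a range of peptide concentrations to build hemolysis (%) dose–response curves. The experiment was run three times per peptide.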

What is called MIC is the lowest concentration that inhibits growth of the organism. Turning to `CC(C)C[C@@H]1NC(=O)[C@H](CCCN)NC(=O)[C@H](C(C)C)NC(=O)[C@@H]2CCCN2C(=O)[C@@H](Cc2ccccc2)NC(=O)[C@H](CC(C)C)NC(=O)[C@H](CCCN)NC(=O)[C@H](C(C)C)NC(=O)[C@@H]2CCCN2C(=O)[C@@H](Cc2ccccc2)NC1=O` [GRAMICIDIN S] (HELM PEPTIDE1{L.[dF].P.V.[Orn].L.[dF].P.V.[Orn]}$PEPTIDE1,PEPTIDE1,1:R1-10:R2$$$V2.0), the minimal inhibitory concentration (MIC) in data set [1] was found to be 3.13 µg/mL (≈ 2.74 µM); in the data set on Bacillus subtilis, 3.13 µg/mL (≈ 2.74 µM); in the data set on Priestia megaterium, 3.13 µg/mL (≈ 2.74 µM); in the data set with Staphylococcus aureus, 3.13 µg/mL (≈ 2.74 µM); in the data set with Pseudomonas aeruginosa, 25 µg/mL (≈ 21.9 µM); against Escherichia coli, 25 µg/mL (≈ 21.9 µM).

For `CC(C)C[C@@H]1NC(=O)[C@H](CCCN)NC(=O)[C@H](C(C)C)NC(=O)[C@@H]2C[C@H](N)CN2C(=O)[C@@H](Cc2ccccc2)NC(=O)[C@H](CC(C)C)NC(=O)[C@H](CCCN)NC(=O)[C@H](C(C)C)NC(=O)[C@@H]2CCCN2C(=O)[C@@H](Cc2ccccc2)NC1=O`, the minimum inhibitory concentration (MIC) in data set [1] was found to be 6.25 µg/mL (≈ 5.4 µM); in the data set on Bacillus subtilis it was 6.25 µg/mL (≈ 5.4 µM); against Priestia megaterium it was 6.25 µg/mL (≈ 5.4 µM); in the data set on Staphylococcus aureus, 12.5 µg/mL (≈ 10.8 µM); with Pseudomonas aeruginosa, 50 µg/mL (≈ 43.2 µM); against Escherichia coli it was 25 µg/mL (≈ 21.6 µM). Further, the Activity entry in data set [2] is on record as “Toxic”.

`CC(C)C[C@@H]1NC(=O)[C@H](CCCN)NC(=O)[C@H](C(C)C)NC(=O)[C@@H]2C[C@@H](N)CN2C(=O)[C@@H](Cc2ccccc2)NC(=O)[C@H](CC(C)C)NC(=O)[C@H](CCCN)NC(=O)[C@H](C(C)C)NC(=O)[C@@H]2CCCN2C(=O)[C@@H](Cc2ccccc2)NC1=O`: the minimum inhibitory concentration (MIC) in data set [1] was found to be 6.25 µg/mL (≈ 5.4 µM); in the data set on Bacillus subtilis, 6.25 µg/mL (≈ 5.4 µM); in the data set on Priestia megaterium, 6.25 µg/mL (≈ 5.4 µM); in the data set on Staphylococcus aureus it was 12.5 µg/mL (≈ 10.8 µM); against Pseudomonas aeruginosa, 50 µg/mL (≈ 43.2 µM); in the data set with Escherichia coli, 25 µg/mL (≈ 21.6 µM). Further, the Activity result in data set [2] is given as “Toxic”.

For `CCCCCCCC(=O)N[C@H]1C[C@H]2C(=O)N[C@@H](C(C)C)C(=O)N[C@@H](CCCN)C(=O)N[C@@H](CC(C)C)C(=O)N[C@H](Cc3ccccc3)C(=O)N3CCC[C@H]3C(=O)N[C@@H](C(C)C)C(=O)N[C@@H](CCCN)C(=O)N[C@@H](CC(C)C)C(=O)N[C@H](Cc3ccccc3)C(=O)N2C1`, the MIC in data set [1] came out at 6.25 µg/mL (≈ 4.87 µM); with Bacillus subtilis, 12.5 µg/mL (≈ 9.75 µM); with Priestia megaterium, 6.25 µg/mL (≈ 4.87 µM); in the data set with Staphylococcus aureus, 6.25 µg/mL (≈ 4.87 µM); in the data set with Pseudomonas aeruginosa, 50 µg/mL (≈ 39 µM); with Escherichia coli, 50 µg/mL (≈ 39 µM). Further, the Activity entry in data set [2] is listed as “Toxic”.
